Results collected from several papers.
Compare with care: the assays were run in different laboratories.

Cn1nnc2c(C(N)=O)ncn2c1=O
EC50 (BGC-823; cell growth or viability): > 1000 µM

COc1ccc(-c2ccc(-c3ccc(C(=N)N)nc3)s2)cc1Cl
GI50 (UACC-62; cell growth or viability, SRB): 1.76 µM

COc1cc(C(=O)Nc2cc(OC)c3ccccc3n2)nc(C(=O)Nc2cc(OC)c3ccccc3n2)c1
IC50 (U2OS; cell growth or viability, ATP luminescence; 72 h): > 40 µM

CCCCCCCCCCCCNC(=O)NCCCC[C@H](NS(C)(=O)=O)C(=O)N[C@H](C)C(=O)N[C@@H](CCCNC(=N)N)C(N)=O
EC50 (HeLa; cell growth or viability, MTT; 72 h): 23.1 to 41.4 µM

COc1cc(F)ccc1-c1cc(Nc2cc(CS(C)(=N)=O)ccn2)ncc1F (stereo not shown)
GI50 (HeLa; cell growth or viability; 24 h): 0.045 µM

O=C1Nc2ccccc2C1=NNc1nnc2n1N=C(c1ccccc1)CS2
inhibition (Hs-578T; cell growth or viability, SRB; 10 µM): 28%

CC(C)C[C@H](NC(=O)[C@H](Cc1ccccc1)NC(=O)c1cnccn1)B(O)O
IC50 (U2OS; cell growth or viability, ATP luminescence): 0.011 µM

CCOCCOCCOCCNC(=S)NCCCC[C@H](NS(C)(=O)=O)C(=O)N[C@@H](C)C(=O)N[C@@H](CCCNC(=N)N)C(N)=O
EC50 (HeLa; cell growth or viability, MTT; 72 h): > 100 µM

N[C@@H]1CCCN(c2c(/C=C3\SC(=O)NC3=O)cccc2-c2ccccc2)C1
GI50 (KMS-11; cell growth or viability, thymidine uptake): 4.67 µM

COc1cc(-c2ccc(-c3ccc(C(=N)N)nc3)s2)cc(OC)c1OC
GI50 (SK-MEL-2; cell growth or viability, SRB): 2.09 µM

N[C@@H](CC(=O)N1CCN(C(c2ccc(F)cc2)c2ccc(F)cc2)CC1)C(=O)N1Cc2ccccc2C1
IC50 (HEL; cell growth or viability, ATP luminescence; 48 h): 31.7 µM

Cc1ccc(NC(=O)c2ccc(CN3CCN(C)CC3)cc2)cc1Nc1nccc(-c2cccnc2)n1
inhibition (HeLa; cell growth or viability, MTT; 1 µM, 48 h): 11%

COc1cc(OC)c(C(=O)/C=C/c2ccc(Br)cn2)c(OC)c1
inhibition (HeLa; colony formation; 4 µM, 7 days): ~100%

C[C@@H](NC(=O)[C@H](CCCCNC(=O)C(F)(F)F)NS(C)(=O)=O)C(=O)N[C@@H](CCCNC(=N)N)C(N)=O
EC50 (HeLa; cell growth or viability, MTT; 72 h): 52.1 to 75.8 µM

COc1ccc(-c2ccc(-c3ccc(C(=N)N)nc3)s2)cc1
GI50 (Hs-578T; cell growth or viability, SRB): 1.82 µM

N=C(CCl)NCCC[C@H](NC(=O)c1ccccc1)C(N)=O
EC50 (U2OS; cell growth or viability, XTT; 72 h): > 200 µM
